The results in this text go back to ChEMBL document CHEMBL1154977, “Antiproliferative activity of novel benzo[b][1,6]naphthyridines in human solid tumor cell lines” (Bioorg Med Chem Lett, 2010).

For one test, the system named is Ishikawa. Description: Growth inhibition of human Ishikawa cells after 48 hrs by sulforhodamine B assay. The test is classed as functional. An outline of the steps: (§1)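 Human solid tumor cells were exposed to drug for 48 h. Growth was measured by sulforhodamine B staining, and results were expressed as GI₅₀ (50% growth inhibition).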
The subject of the next test is WiDr. The test can be described thus: Growth inhibition of human WiDr cells after 48 hrs by sulforhodamine B assay. Format: functional. A digest of the protocol:
as §1

A further test relates to SW1573. Description: Growth inhibition of human SW1573 cells after 48 hrs by sulforhodamine B assay. Format: functional. To be noted: SW1573, 48 h. A digest of the protocol: as §1
Another test deals with HeLa. Description: Growth inhibition of human HeLa cells after 48 hrs by sulforhodamine B assay. Format: functional. A digest of the protocol: as §1
The next test relates to T47D. Description: Growth inhibition of human T47D cells after 48 hrs by sulforhodamine B assay. The test is classed as functional. An outline of the steps:
as §1

The next test has as its system Candida parapsilosis. The test can be described thus: Antifungal activity against Candida parapsilosis ATCC 22019 after 48 hrs by broth microdilution method. The test is classed as functional, organism-based. The note with it: Lodderomyces parapsilosis, ATCC 22019, 48 h. An outline of the steps:
(§2)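 Candida strains were grown on nutrient agar at 35–37 °C for 24 h and suspended in normal saline at 1.0–5.0 × 10³ cfu mL⁻¹, matched to a 0.5 McFarland standard. Broth microdilution was run in RPMI 1640 buffered with MOPS, with growth and sterility controls. Plates were incubated at 35–37 °C in a moist dark chamber, shaken, and read for optical density at 490 nm after 48 h.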

For a further test, the system named is Nakaseomyces nivariensis. Description: Antifungal activity against Candida nivariensis 5937-63 after 48 hrs by broth microdilution method. Format: functional, organism-based. The note with it: 5937-63, 48 h. An outline of the steps:
as §2

The subject of test [1] is Staphylococcus aureus. Description: Antibacterial activity against epidemic methicillin-resistant Staphylococcus aureus 16 after 24 hrs by broth microdilution method. The note with it: Staphylococcus aureus, 16, 24 h. The test is classed as functional, organism-based. A digest of the protocol: (§3)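 Bacteria grown on nutrient agar at 35–37 °C for 24 h, then suspended in normal saline to approximately 5.0 × 10⁵ cfu mL⁻¹, matched to 0.5 McFarland. Broth microdilution in Mueller Hinton broth with growth and sterility controls. Incubated at 35–37 °C in a moist dark chamber, shaken, and optical density read at 630 nm after 24 h.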

Another test has as its system Candida albicans. Description: Antifungal activity against Candida albicans ATCC 90028 after 48 hrs by broth microdilution method. Format: functional, organism-based. To be noted: ATCC 90028, 48 h. An outline of the steps: as §2
The test system of the next test is Klebsiella pneumoniae. The test can be described thus: Antibacterial activity against Klebsiella pneumoniae ATCC 700603 after 24 hrs by broth microdilution method. The note with it: ATCC 700603, 24 h. The test is classed as functional, organism-based. A digest of the protocol:
(§4)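 Bacteria were grown on nutrient agar at 35–37 °C for 24 h and suspended in normal saline at about 5.0 × 10⁵ cfu mL⁻¹, matched to a 0.5 McFarland standard. Broth microdilution was run in Mueller Hinton broth with growth and sterility controls. Plates were incubated at 35–37 °C in a moist dark chamber, shaken, and read for optical density at 630 nm after 24 h.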

Test [2] has as its system Staphylococcus aureus. Description: Antibacterial activity against Staphylococcus aureus NRS 107 after 24 hrs by broth microdilution method. The test is classed as functional, organism-based. To be noted: NRS 107, 24 h. An outline of the steps:
as §3

The test system of test [3] is Staphylococcus aureus. The test can be described thus: Antibacterial activity against Staphylococcus aureus ATCC 25923 after 24 hrs by broth microdilution method. The test is classed as functional, organism-based. To be noted: ATCC 25923, 24 h. A digest of the protocol:
as §3

Test [4] relates to Staphylococcus aureus. The test can be described thus: Antibacterial activity against Staphylococcus aureus ATCC 29213 after 24 hrs by broth microdilution method. The test is classed as functional, organism-based. To be noted: ATCC 29213, 24 h. A digest of the protocol:
as §3

Test [5] concerns Escherichia coli. The test can be described thus: Antibacterial activity against Escherichia coli ATCC 35218 after 24 hrs by broth microdilution method. The test is classed as functional, organism-based. To be noted: ATCC 35218, 24 h. A digest of the protocol:
as §4

The next test concerns Enterococcus faecalis. Description: Antibacterial activity against Enterococcus faecalis ATCC 29212 after 24 hrs by broth microdilution method. The note with it: ATCC 29212, 24 h. Format: functional, organism-based. An outline of the steps:
as §4

The test system of test [6] is Escherichia coli. Description: Antibacterial activity against Escherichia coli ATCC 25922 after 24 hrs by broth microdilution method. The test is classed as functional, organism-based. The note with it: ATCC 25922, 24 h. A digest of the protocol: as §4
Another test has as its system Klebsiella oxytoca. The test can be described thus: Antibacterial activity against Klebsiella oxytoca ATCC 700324 after 24 hrs by broth microdilution method. The note with it: ATCC 700324, 24 h. The test is classed as functional, organism-based.
The next test concerns Pseudomonas aeruginosa. The test can be described thus: Antibacterial activity against Pseudomonas aeruginosa ATCC 27853 after 24 hrs by broth microdilution method. The note with it: ATCC 27853, 24 h. The test is classed as functional, organism-based. A digest of the protocol:
as §4

The test system of a further test is Nakaseomyces glabratus. Description: Antifungal activity against Candida glabrata ATCC 90030 after 48 hrs by broth microdilution method. The test is classed as functional, organism-based. To be noted: ATCC 90030, 48 h. An outline of the steps: as §2
For a further test, the system named is Pichia kudriavzevii. Description: Antifungal activity against Candida krusei ATCC 6258 after 48 hrs by broth microdilution method. Format: functional, organism-based. The note with it: ATCC 6258, 48 h. A digest of the protocol:
as §2

For the compound `ClC(Cl)(Cl)C1c2cc3ccccc3nc2C=C(c2ccccc2)N1CCc1ccccc1` (stereo not given), the GI50 was 25 µM in the test with Ishikawa; 57 µM in the test on WiDr; 5.5 µM in the test with SW1573; 38 µM in the test with HeLa; 60 µM in the test with T47D.

Turning to `COC1OC(c2ccccc2)=Cc2nc3ccccc3cc21` (stereo not given), the IC50 with Candida parapsilosis, with Nakaseomyces nivariensis, in the test on Staphylococcus aureus [1], in the test with Candida albicans, with Klebsiella pneumoniae and in the test with Staphylococcus aureus [2] was over 100 µM in each case. Further, the IC50 in the test with Staphylococcus aureus [3] is over 100 µM; in the test on Staphylococcus aureus [4], 29 µM; in the test on Escherichia coli [5] it was over 100 µM; with Enterococcus faecalis, over 100 µM; in the test on Escherichia coli [6], over 100 µM; in the test on Klebsiella oxytoca it was over 100 µM. Also, the 50% inhibitory concentration (IC50) with Pseudomonas aeruginosa, with Nakaseomyces glabratus and in the test with Pichia kudriavzevii was over 100 µM in each case. Besides, the GI50 with Ishikawa, with WiDr, in the test with SW1573, in the test with HeLa and with T47D was over 100 µM in each case.

In the case of `ClC(Cl)(Cl)C1c2cc3ccccc3nc2C=C(c2ccccc2)N1Cc1ccccc1` (stereo not given), the GI50 in the test on Ishikawa was determined as 15 µM; in the test on WiDr it was 46 µM; with SW1573, 5.1 µM; in the test on HeLa it was 27 µM; in the test on T47D it was 71 µM.

In the case of `CCOc1ccc(CCN2C(c3ccccc3)=Cc3nc4ccccc4cc3C2C(Cl)(Cl)Cl)cc1OCC` (stereo not given), the GI50 was 4.1 µM in the test on Ishikawa; 37 µM with WiDr; 4.3 µM in the test on SW1573; 5.6 µM in the test with HeLa; 54 µM in the test with T47D.

Consider `CCCCN1C(c2ccccc2)=Cc2nc3ccccc3cc2C1C(Cl)(Cl)Cl` (stereo not given), for which the GI50 with Ishikawa was found to be 3.1 µM; in the test on WiDr, 16 µM; with SW1573, 6.5 µM; in the test with HeLa, 6.1 µM; with T47D it was 15 µM.

For the compound `ClC(Cl)(Cl)C1c2cc3ccccc3nc2C=C(c2ccccc2)N1CCN1CCOCC1` (stereo not given), the GI50 in the test on Ishikawa amounted to 17 µM; in the test on WiDr it was 20 µM; in the test with SW1573, 31 µM; with HeLa, 6.5 µM; in the test on T47D, 26 µM.

`CCOC1OC(c2ccccc2)=Cc2nc3ccccc3cc21` (stereo not given): the IC50 came to 20 µM with Candida parapsilosis; 16 µM in the test with Nakaseomyces nivariensis; 17 µM in the test on Staphylococcus aureus [1]; 20 µM with Candida albicans; 56 µM with Klebsiella pneumoniae; 24 µM in the test on Staphylococcus aureus [2]. For the same compound, the half-maximal inhibitory concentration (IC50) in the test with Staphylococcus aureus [3] worked out at 20 µM; in the test on Staphylococcus aureus [4] it was 23 µM; in the test on Escherichia coli [5], 27 µM; in the test on Enterococcus faecalis, 25 µM; with Escherichia coli [6] it was 20 µM; in the test with Klebsiella oxytoca it was 63 µM. For the same compound, the IC50 in the test with Pseudomonas aeruginosa was 22 µM; in the test on Nakaseomyces glabratus, 18 µM; in the test on Pichia kudriavzevii, 4.5 µM. Also, the GI50 in the test on Ishikawa, with WiDr, in the test with SW1573, with HeLa and in the test on T47D was over 100 µM throughout.

Regarding `C=CCN1C(c2ccccc2)=Cc2nc3ccccc3cc2C1C(Cl)(Cl)Cl` (stereo not given), the concentration for 50% growth inhibition (GI50) came to 31 µM with Ishikawa; 42 µM with WiDr; 46 µM in the test with SW1573; 32 µM with HeLa; 48 µM with T47D.
